Data reported in ChEMBL document CHEMBL4414557, “Labdanes, Withanolides, and Other Constituents from Physalis nicandroides” (J Nat Prod, 2019).
Calls of active or inactive are those of the source. The rule behind the calls is not given here.

Legend:
[1] = target: Acetylcholinesterase (Electrophorus electricus) (UniProt O42275); experiment: Activation of Electrophorus electricus AChE at 100 uM using acetylthiocholine iodide as substrate preincubated for 30 mins followed by substrate addition and measured after 5 mins by Ellman's method relative to control
Chain of Acetylcholinesterase (Electrophorus electricus) (O42275 24-633 limits assumed): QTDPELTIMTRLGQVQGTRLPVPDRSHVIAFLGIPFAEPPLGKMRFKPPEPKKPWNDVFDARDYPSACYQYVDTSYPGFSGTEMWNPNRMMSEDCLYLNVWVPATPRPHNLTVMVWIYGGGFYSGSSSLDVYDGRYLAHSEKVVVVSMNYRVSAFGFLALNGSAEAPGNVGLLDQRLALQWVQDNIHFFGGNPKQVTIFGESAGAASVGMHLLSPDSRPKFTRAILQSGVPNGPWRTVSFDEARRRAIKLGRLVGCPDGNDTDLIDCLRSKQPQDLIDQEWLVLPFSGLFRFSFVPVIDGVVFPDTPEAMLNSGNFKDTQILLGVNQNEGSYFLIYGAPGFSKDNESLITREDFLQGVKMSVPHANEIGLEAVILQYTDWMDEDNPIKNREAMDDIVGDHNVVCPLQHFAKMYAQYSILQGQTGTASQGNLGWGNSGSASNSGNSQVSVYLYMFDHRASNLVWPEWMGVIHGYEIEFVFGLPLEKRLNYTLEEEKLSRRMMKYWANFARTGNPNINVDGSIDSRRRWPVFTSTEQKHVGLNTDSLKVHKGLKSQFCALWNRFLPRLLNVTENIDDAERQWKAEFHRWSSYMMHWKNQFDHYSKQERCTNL

Saccharomyces cerevisiae [2] = experiment: Activation of yeast alpha-glucosidase type 1 at 100 uM using p-Nitrophenyl alpha-D-glucopyranoside as substrate preincubated for 10 mins followed by incubation with substrate for 15 mins and measured after 5 mins by microplate reader analysis relative to control
Summary of the method: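 Yeast α-glucosidase type I (25 μL, 0.2 U mL−1 in PBS) with glutathione (25 μL, 3 mM) in phosphate buffer (67 mM, pH 6.8). Samples were added in DMSO–H2O 1:1 and preincubated 10 min at 37 °C. Then p-nitrophenyl α-D-glucopyranoside (25 μL, 23.2 mM) was added, 15 min at 37 °C with agitation. Stopped with 1 M Na2CO3; A405 read. % vs negative control; triplicate, mean ± SD.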

Saccharomyces cerevisiae [3] = experiment: Inhibition of yeast alpha-glucosidase type 1 at 100 uM using p-Nitrophenyl alpha-D-glucopyranoside as substrate preincubated for 10 mins followed by incubation with substrate for 15 mins and measured after 5 mins by microplate reader analysis
Summary of the method: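 Sample in DMSO–H2O 1:1 added to PBS (67 mM, pH 6.8) with glutathione (3 mM in PBS) and enzyme (0.2 U mL−1 in PBS), preincubated 10 min at 37 °C. p-Nitrophenyl α-D-glucopyranoside (23.2 mM in PBS) then added, 15 min at 37 °C with agitation. Stopped with 1 M Na2CO3, read at 405 nm after 5 min. Percent inhibition versus negative control, triplicate. Quercetin positive control.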

[4] = target: Acetylcholinesterase (Electrophorus electricus) (UniProt O42275); experiment: Inhibition of Electrophorus electricus AChE at 100 uM using acetylthiocholine iodide as substrate preincubated for 30 mins followed by substrate addition and measured after 5 mins by Ellman's method relative to control
Acetylcholinesterase = Acetylcholinesterase (Electrophorus electricus, UniProt O42275); experiment: Inhibition of Electrophorus electricus AChE using acetylthiocholine iodide as substrate preincubated for 30 mins followed by substrate addition and measured after 5 mins by Ellman's method
Chain of Acetylcholinesterase (O42275 whole entry): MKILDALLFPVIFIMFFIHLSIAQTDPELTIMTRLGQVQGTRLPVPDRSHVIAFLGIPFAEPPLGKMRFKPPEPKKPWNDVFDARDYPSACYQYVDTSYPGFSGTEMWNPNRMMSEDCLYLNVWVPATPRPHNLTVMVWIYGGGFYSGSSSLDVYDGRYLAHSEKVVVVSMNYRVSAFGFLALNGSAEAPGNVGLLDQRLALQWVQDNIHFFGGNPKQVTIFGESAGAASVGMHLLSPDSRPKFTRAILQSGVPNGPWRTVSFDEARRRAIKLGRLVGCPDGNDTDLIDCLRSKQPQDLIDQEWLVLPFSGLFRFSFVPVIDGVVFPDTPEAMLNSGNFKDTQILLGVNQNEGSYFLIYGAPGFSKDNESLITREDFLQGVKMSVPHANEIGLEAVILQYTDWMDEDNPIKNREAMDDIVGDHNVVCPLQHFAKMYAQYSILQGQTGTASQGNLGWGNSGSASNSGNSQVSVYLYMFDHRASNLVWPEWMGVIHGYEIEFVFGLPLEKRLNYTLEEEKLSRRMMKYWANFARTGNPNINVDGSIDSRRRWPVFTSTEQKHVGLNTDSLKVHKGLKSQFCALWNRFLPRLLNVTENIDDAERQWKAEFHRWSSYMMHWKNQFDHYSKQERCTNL

Compound | Activity [1] | Activity (Saccharomyces cerevisiae [2]) | inhibition (Saccharomyces cerevisiae [3]) | inhibition [4] | IC50 (Acetylcholinesterase)
C=C1CC[C@H]2C(C)(C)CCC[C@]2(C)[C@H]1C[C@H](O[C@@H]1O[C@H](CO)[C@@H](O)[C@H](O)[C@H]1O)/C(C)=C/COC(=O)CC(C)C | 6.7 to 96% | 1.1 to 29.4% |  |  | 
C=C1CC[C@H]2C(C)(C)CCC[C@]2(C)[C@H]1C[C@H](O[C@@H]1O[C@H](COC(C)=O)[C@@H](OC(C)=O)[C@H](OC(C)=O)[C@H]1OC(C)=O)/C(C)=C/COC(=O)CC(C)C | 6.7 to 96% |  | Active |  | 
C/C(=C\CO)CC[C@@H]1[C@@]2(C)CCCC(C)(C)[C@@H]2CC[C@@]1(C)O | 6.7 to 96% | 1.1 to 29.4% |  |  | 
C=C1CC[C@H]2C(C)(C)CCC[C@]2(C)[C@H]1CC/C(=C/CO)CO |  |  | Active | 33.9% | 
C=C1CC[C@H]2C(C)(C)CCC[C@]2(C)[C@H]1CC(=O)/C(C)=C/CO | 6.7 to 96% | 1.1 to 29.4% |  |  | 
CC(=O)O[C@H]1C[C@H]([C@@](C)(O)[C@H]2CC(C)=C(C)C(=O)O2)[C@@]2(C)CC[C@H]3[C@@H](C[C@@H](OC(C)=O)[C@@]4(Cl)CC=CC(=O)[C@]34C)[C@@]12O | 6.7 to 96% |  | Active |  | 
C=C1CC[C@H]2C(C)(C)CCC[C@]2(C)[C@H]1C[C@H](O)/C(C)=C/CO | 6.7 to 96% | 1.1 to 29.4% |  |  | 
C=C1CC[C@H]2C(C)(C)CCC[C@]2(C)[C@H]1C[C@H](O[C@@H]1O[C@H](CO)[C@@H](O)[C@H](O)[C@H]1O)/C(C)=C/CO | 6.7 to 96% | 1.1 to 29.4% |  |  | 
C=C(C)C(C)(O)CC[C@@H](C)[C@H]1CC[C@H]2[C@@H]3CC=C4C[C@@H](O)CC[C@]4(C)[C@H]3CC[C@]12C (stereo partly drawn) |  |  | Active | 24% | 
CO[C@@H]1CC(=O)[C@]2(C)[C@H]3CC[C@]4(C)[C@@H]([C@@](C)(O)[C@H]5CC(C)=C(C)C(=O)O5)C[C@H](OC(C)=O)[C@]4(O)[C@@H]3C[C@H]3O[C@]32C1 | 6.7 to 96% |  | Active |  | 
CC(=O)O[C@H]1C[C@H]([C@@](C)(O)[C@H]2CC(C)=C(C)C(=O)O2)[C@@]2(C)CC[C@H]3[C@@H](C[C@H]4O[C@]45CC=CC(=O)[C@]35C)[C@@]12O | 6.7 to 96% |  | Active |  | 
C=C1CC[C@H]2C(C)(C)CCC[C@]2(C)[C@H]1C[C@@H](O)/C(C)=C/CO | 6.7 to 96% | 1.1 to 29.4% |  |  | 
C=C(CC[C@@H]1[C@@]2(C)CCCC(C)(C)[C@@H]2CC[C@@]1(C)O)[C@@H](O)CO | 6.7 to 96% | 1.1 to 29.4% |  |  | 
CC(=O)O[C@H]1C[C@H]([C@@](C)(O)[C@H]2CC(C)=C(C)C(=O)O2)[C@@]2(C)CC[C@H]3[C@@H](C[C@@H](O)[C@@]4(Cl)CC=CC(=O)[C@]34C)[C@@]12O | 6.7 to 96% |  | Active |  | 
C=C(CC[C@@H]1[C@@]2(C)CCCC(C)(C)[C@@H]2CC[C@@]1(C)O)[C@H](O)CO | 6.7 to 96% | 1.1 to 29.4% |  |  | 
C=C1CC[C@H]2C(C)(C)CCC[C@]2(C)[C@H]1Cc1occc1C |  | 1.1 to 29.4% |  | 57.5% | 64.4 µM
